{"source": "paper PMC7851350", "about": "(Neoplasia (New York, N.Y.), 2021)", "key": {"[1]": {"assay_type": "in vivo, mice", "outline": "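Female C57BL/6 mice bearing subcutaneous B16F10-hPD-L1 tumours were randomised and dosed daily for 1 wk with vehicle, 15 mg/kg or 50 mg/kg test compound. On day 7 after the first dose, serum GOT, GPT, ALP and ALB were measured on an automatic dry-type biochemical analyser. Deaths and toxic effects were recorded during the study.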"}, "[2]": {"tested_on": "CD4+ T cells cocultured with hPD-L1 overexpressed HEK293T cells", "test": "T cell response assay, CD4+ T cells cocultured with HEK293T-hPD-L1 cells", "assay_type": "cell-based, human", "conditions": "48 h coculture", "outline": "(§1)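 Human CD4⁺ T blasts were expanded ~7 d with IL-2 (100 IU/mL) and CD3/CD28 beads (1:1), then frozen. Target cells (NCI-H1975, HEK293T-hPD-L1 or PD-L1-negative HEK293T; 10,000/well) adhered for 24 h. T cells (2 × 10⁴; E:T 2:1) were added with or without test compound or atezolizumab in complete RPMI-1640 for 48 h at 37°C, 5% CO₂. Supernatant IFN-γ and TNF-α were measured by ELISA.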"}, "[3]": {"tested_on": "CD4+ T cells cultured alone", "test": "T cell response assay, prestimulated T cells cultured alone", "assay_type": "cell-based, human", "conditions": "T-lymphocytes cultured alone, 48 h", "outline": "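Prestimulated human CD4⁺ T cells (IL-2 100 IU/mL, CD3/CD28 beads 1:1, ~7 d expansion) were cultured alone (2 × 10⁴) with or without test compound for 48 h at 37°C, 5% CO₂. Supernatant IFN-γ and TNF-α were measured by ELISA.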"}, "murine PD-L1 protein": {"molecular_target": "murine PD-L1 protein (Mus musculus, UniProt Q9EP73)", "sequence (Q9EP73 19-290)": "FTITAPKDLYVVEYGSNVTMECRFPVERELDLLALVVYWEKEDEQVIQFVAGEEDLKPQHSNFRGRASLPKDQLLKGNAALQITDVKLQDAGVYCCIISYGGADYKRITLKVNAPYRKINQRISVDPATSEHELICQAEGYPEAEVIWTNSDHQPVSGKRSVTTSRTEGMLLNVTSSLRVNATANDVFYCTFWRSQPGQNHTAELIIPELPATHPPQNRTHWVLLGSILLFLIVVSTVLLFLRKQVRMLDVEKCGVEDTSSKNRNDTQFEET", "test": "SPR binding affinity to murine PD-L1", "outline": "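SPR running buffer was 1.05× PBS (pH 7.4) with 5% DMSO, at 25°C and 30 µL/min. DMSO solvent correction used 8 standards (4.5–5.8%). Test compound (10 mM DMSO stock) was diluted to 100–3.125 µM plus a 0 µM blank. Each cycle had 90 s injection, 120 s dissociation and 30 s buffer carryover check. Kd came from a global steady-state fit.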"}, "[4]": {"test": "Stability assay in human blood plasma", "assay_type": "in vitro ADME", "outline": "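Test compound at 2 µM was incubated in human plasma at 37°C. Duplicate samples were taken at 0, 10, 30, 60 and 120 min. Reactions were stopped with 50% ACN/MeOH containing tolbutamide and labetalol (200 ng/mL each).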"}, "MC38 tumor": {"tested_on": "MC38 tumor", "test": "Antitumor efficacy in MC38 colon tumor-bearing mice", "assay_type": "in vivo, C57BL/6 mice", "outline": "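Mice were female C57BL/6, 5–6 wk old. MC38 cells (3 × 10⁶) were injected s.c. into the right abdomen; mice were randomised at 50–70 mm³. Test compound (10 or 15 mg/kg) was given i.p. every 2 d in saline with 8% ethanol and 8% glycerin. Atezolizumab (10 mg/kg) was given i.v. every 3 d. Calipers were read every 2 d; volume = 1/2 × L × W². Mice were sacrificed after 7 doses. Body weight was followed; growth inhibition was computed against vehicle and predose volumes.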"}, "[5]": {"tested_on": "tumor-infiltrating lymphocytes (TILs)", "test": "Flow cytometry of tumor-infiltrating lymphocytes from B16F10-hPD-L1 tumors", "assay_type": "in vivo, mice", "conditions": "15 mg/kg", "outline": "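Tumours from B16F10-hPD-L1 mice treated with 15 mg/kg test compound or vehicle were minced and digested for 45 min at 37°C in collagenase IV (200 U/mL) plus DNase I (40 U/mL). They were then treated with EDTA for 5 min at 37°C and strained at 70 µm. Cells were stained for CD3, CD4, CD8, perforin and granzyme B and analysed by flow cytometry; mean ± SEM, unpaired t test.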"}, "[6]": {"tested_on": "B16F10-hPD-L1 tumor tissue", "test": "RNA-seq of B16F10-hPD-L1 tumor tissue", "assay_type": "in vivo, mice", "conditions": "15 mg/kg vs vehicle"}, "[7]": {"tested_on": "CD4+ T cells cocultured with NCI-H1975 cells", "test": "T cell response assay, CD4+ T cells cocultured with NCI-H1975 cells", "assay_type": "cell-based, human", "conditions": "48 h coculture, ELISA", "outline": "as §1"}, "[8]": {"tested_on": "spleen T lymphocyte markers", "test": "Immunohistochemistry of spleen from treated tumor-bearing mice", "assay_type": "in vivo", "conditions": "IHC, 15 mg/kg, vs vehicle", "outline": "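Spleens came from tumour-bearing mice treated with 15 mg/kg test compound or vehicle. Sections (4 µm) of 4% PFA-fixed, paraffin-embedded tissue were stained overnight at 4°C with anti-CD4, CD8 and FoxP3. HRP secondary was applied for 30 min, then DAB. Positive particles were counted per field (n = 5); mean ± SEM, unpaired t test.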"}, "B16F10-hPD-L1 tumor": {"tested_on": "B16F10-hPD-L1 tumor", "test": "Antitumor efficacy in B16F10-hPD-L1 tumor-bearing C57BL/6 mice", "assay_type": "in vivo"}, "splenic lymphocytes": {"tested_on": "splenic lymphocytes", "assay_type": "in vivo, mice", "conditions": "15 mg/kg, vs vehicle", "outline": "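B16F10-hPD-L1 (5 × 10⁶ s.c.) mice received 15 mg/kg test compound i.p. every 2 d or vehicle. Spleens were taken at day 24, meshed through 70 µm, ACK-lysed, and 1 × 10⁶ cells were stained for CD3, CD4, CD8 and perforin. For intracellular cytokines, 2 × 10⁶ cells were stimulated with activation cocktail (1:500) plus brefeldin A (1:1000) for 3–4 h at 37°C, then stained for CD3, CD4, IFN-γ and TNF-α. Data are mean ± SEM; unpaired t test.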"}, "[9]": {"tested_on": "B16F10-hPD-L1 tumor tissue", "test": "Immunohistochemistry of B16F10-hPD-L1 tumor tissue", "assay_type": "in vivo, mice", "conditions": "IHC, 15 mg/kg, vs vehicle", "outline": "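Tumours came from B16F10-hPD-L1-bearing C57BL/6 mice given 15 mg/kg test compound or vehicle. Sections (4 µm) of 4% PFA-fixed, paraffin-embedded tissue were incubated with anti-FoxP3, anti-CD4 and anti-CD8 overnight at 4°C. HRP secondary was applied for 30 min, followed by DAB. Positive particles were counted per field.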"}, "[10]": {"tested_on": "CD4+ T cells cocultured with PD-L1-negative HEK293T cells", "assay_type": "cell-based, human", "conditions": "coculture with PD-L1-negative HEK293T cells, 48 h", "outline": "as §1"}, "Jurkat cells": {"tested_on": "Jurkat cells", "test": "Cell toxicity on Jurkat cells during flow cytometric experiments", "assay_type": "cell-based", "conditions": "concentration up to 50 μM"}, "PD-L1": {"tested_on": "PD-L1", "conditions": "cited from earlier work"}, "post-treatment tumors": {"tested_on": "post-treatment tumors", "conditions": "responders; cited from earlier work"}, "[11]": {"conditions": "15 and 50 mg/kg daily, day 7, vs control"}, "[12]": {"conditions": "flow cytometry and IHC, vs vehicle"}}, "data": [{"compound": "NC(=O)c1ccccc1NC(=O)c1ccc(-c2ccccc2)cc1", "note": "[APBC, N-[2-(aminocarbonyl)phenyl][1,1′-biphenyl]-4-carboxamide]", "values": [{"measurement": "drug-related deaths", "setting": "[1]; 1-wk, daily up to 50 mg/kg", "result": "no drug-related deaths"}, {"measurement": "drug-related toxic effects", "setting": "[1]; 1-wk, daily up to 50 mg/kg", "result": "no drug-related toxic effects observed"}, {"measurement": "tolerability", "setting": "[1]; 1-wk, daily up to 50 mg/kg", "result": "well tolerated"}, {"measurement": "serum level of ALB", "setting": "[1]; [11]", "result": "no significant changes"}, {"measurement": "serum level of ALP", "setting": "[1]; [11]", "result": "no significant changes"}, {"measurement": "serum level of GOT", "setting": "[1]; daily, up to 50 mg/kg, day 7", "result": "tendency to considerable decrease"}, {"measurement": "serum level of GPT", "setting": "[1]; daily, up to 50 mg/kg, day 7", "result": "tendency to considerable decrease"}, {"measurement": "toxicity in murine models", "setting": "[1]; up to 50 mg/kg", "result": "no observable toxicity"}, {"measurement": "TNF-α level increase", "setting": "[2]; 10 µM", "result": 41.8, "unit": "%"}, {"measurement": "TNF-α production increase", "setting": "[2]; 50 μM", "result": 86.6, "unit": "%"}, {"measurement": "IFN-γ and TNF-α production", "setting": "[3]", "result": "did not significantly affect"}, {"measurement": "Kd", "setting": "murine PD-L1 protein", "result": "> 100", "unit": "µM"}, {"measurement": "blood plasma stability", "setting": "[4]", "result": "relatively good"}, {"measurement": "growth of colon tumors", "setting": "MC38 tumor; 10 mg/kg, after 7 times of treatment", "result": "inhibited significantly"}, {"measurement": "effect on body weight", "setting": "MC38 tumor; during the treatment period", "result": "no significant effect"}, {"measurement": "GzmB expression in CD3+ T cells of tumors", "setting": "[5]; TILs, vs controls", "result": "markedly elevated"}, {"measurement": "perforin expression in CD3+ T cells of tumors", "setting": "[5]; TILs, vs controls", "result": "markedly elevated"}, {"measurement": "CD4+ T-cell population in tumors", "setting": "[5]; [12]", "result": "significantly increased"}, {"measurement": "CD8+ T-cell population in tumors", "setting": "[5]; [12]", "result": "significantly increased"}, {"measurement": "infiltration of CD8+ T cells in the tumor", "setting": "[6]; CIBERSORTx, P< 0.05", "result": "significant higher infiltration"}, {"measurement": "immune pathways (antigen processing and presentation, T-cell receptor signaling, TNF signaling, Th1 and Th2 cell differentiation)", "setting": "[6]; GSEA", "result": "markedly upregulated"}, {"measurement": "pathways related to Glycolysis or MAPK signaling pathway", "setting": "[6]; GSEA", "result": "markedly downregulated"}, {"measurement": "IFN-γ level", "setting": "[7]", "result": "dose dependent increase"}, {"measurement": "TNF-α level", "setting": "[7]", "result": "dose dependent increase"}, {"measurement": "density of CD4+ T lymphocytes in the spleen", "setting": "[8]", "result": "considerably higher density"}, {"measurement": "density of CD8+ T lymphocytes in the spleen", "setting": "[8]", "result": "considerably higher density"}, {"measurement": "expression of FoxP3 in the spleen", "setting": "[8]", "result": "no significant changes"}, {"measurement": "tumor growth inhibition", "setting": "B16F10-hPD-L1 tumor; 10 mg/kg intraperitoneal every 2 d, 8 treatments", "result": 62.1, "unit": "%"}, {"measurement": "treated animals almost tumor free", "setting": "B16F10-hPD-L1 tumor; 15 mg/kg intraperitoneal every 2 d", "result": "4 of 10"}, {"measurement": "tumor growth inhibition", "setting": "B16F10-hPD-L1 tumor; 15 mg/kg intraperitoneal every 2 d, 8 treatments", "result": 82.2, "unit": "%"}, {"measurement": "spleen (splenomegaly / spleen weight)", "setting": "B16F10-hPD-L1 tumor; day 24 after tumor inoculation, vs vehicle group with splenomegaly", "result": "normal spleens"}, {"measurement": "percentage of CD3+ CD4+ T lymphocytes in the spleen", "setting": "splenic lymphocytes; P < 0.001", "result": "significantly increased"}, {"measurement": "percentage of CD3+ CD8+ T lymphocytes in the spleen", "setting": "splenic lymphocytes; P < 0.001", "result": "significantly increased"}, {"measurement": "percentage of CD3+ T lymphocytes in the spleen", "setting": "splenic lymphocytes; P < 0.001", "result": "significantly increased"}, {"measurement": "percentage of IFN-γ producing CD4+ T cells", "setting": "splenic lymphocytes; spleen", "result": "extremely significant increase"}, {"measurement": "percentage of TNF-α producing CD4+ T cells", "setting": "splenic lymphocytes; spleen", "result": "extremely significant increase"}, {"measurement": "perforin production from CD3+ cells", "setting": "splenic lymphocytes; spleen, P< 0.01", "result": "significantly increased"}, {"measurement": "FoxP3 expression levels within tumors", "setting": "[9]", "result": "did not significantly change"}, {"measurement": "IFN-γ and TNF-α production", "setting": "[10]", "result": "did not significantly affect"}, {"measurement": "cell toxicity", "setting": "Jurkat cells", "result": "not observed"}]}, {"compound": "C[C@@H](O)[C@H](NC(=O)N[C@@H](CC(N)=O)c1nc([C@@H](N)CO)no1)C(=O)O", "note": "[CA-170]", "values": [{"measurement": "direct binding to PD-L1", "setting": "PD-L1", "result": "no direct binding"}]}, {"compound": "Atezolizumab: anti-PD-L1 antibody, positive control [reference compound]", "values": [{"measurement": "tumor growth inhibition", "setting": "B16F10-hPD-L1 tumor; 10 mg/kg tail vein injection every 3 d", "result": 66.1, "unit": "%"}, {"measurement": "cytokines production such as IFN-γ and TNF-α", "setting": "post-treatment tumors", "result": "increased"}]}]}
